From ChEMBL document CHEMBL1122501, “Potential antiatherosclerotic agents. 2. (Aralkylamino)- and (alkylamino) benzoic acid analogues of cetaben” (1983) come the findings set out here.

For test [1], the system named is Rattus norvegicus. Briefly: In vivo triglyceride lowering activity dosed at 0.10 % of the diet. The test is classed as functional. A digest of the protocol: (§1)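 Male CFE or CD-1 Sprague-Dawley rats, 140-150 g; 8 per control group, 4 per test group. Compound mixed into ground chow (w/w) via MeOH-CHCl3 (1:3) solution, solvent evaporated; controls got solvent-treated chow. Fed ad libitum 5 days, food intake monitored, killed fed and bled. Serum sterols and triglycerides by adapted autoanalyzer methods; mean percent of control, Student's t test.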

In test [2] the target is T1, Sterol O-acyltransferase 1 (Rattus norvegicus) (UniProt O70536).
T1 sequence (whole entry): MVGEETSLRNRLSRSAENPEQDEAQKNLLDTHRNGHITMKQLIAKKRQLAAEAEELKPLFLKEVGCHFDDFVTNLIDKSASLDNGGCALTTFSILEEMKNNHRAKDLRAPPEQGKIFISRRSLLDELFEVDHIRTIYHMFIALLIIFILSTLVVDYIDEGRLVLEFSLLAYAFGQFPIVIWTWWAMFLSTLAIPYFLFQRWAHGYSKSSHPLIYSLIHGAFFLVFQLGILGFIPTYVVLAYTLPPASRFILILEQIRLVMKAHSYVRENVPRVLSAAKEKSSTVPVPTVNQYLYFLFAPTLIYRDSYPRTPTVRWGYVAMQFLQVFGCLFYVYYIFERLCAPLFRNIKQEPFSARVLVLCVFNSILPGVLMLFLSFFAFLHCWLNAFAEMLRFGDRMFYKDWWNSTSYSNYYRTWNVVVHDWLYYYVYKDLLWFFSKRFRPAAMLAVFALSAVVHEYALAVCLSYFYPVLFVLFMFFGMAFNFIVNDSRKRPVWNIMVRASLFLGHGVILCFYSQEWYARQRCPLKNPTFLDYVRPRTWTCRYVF
Briefly: In vitro inhibitory activity against acyl coenzyme A:cholesterol acyltransferase (ACAT). The conditions noted are these: concentration not given here. On the set-up: concentration or dose not given beside the values. A digest of the protocol: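 ACAT enzyme from rat adrenal homogenate in 0.2 M KH2PO4 buffer pH 7.4, 1000g 15 min 5 °C supernatant (microsomal fraction). Supernatant + BSA (50 mg/mL) + compound at final 5.2 μg/mL + buffer preincubated 10 min 37 °C; [14C]oleoyl-CoA (0.4 μCi) added, 30 min 37 °C. Lipids extracted, TLC; cholesteryl ester zone counted. Mean % inhibition vs no-compound control; Student's t test.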

Test [3] deals with Rattus norvegicus. Briefly: In vivo triglyceride lowering activity, dosed at 0.03 % of the diet. The test is classed as functional. Put shortly: as §1
Test [4] has as its system Rattus norvegicus. Briefly: In vivo Triglyceride lowering activity at dose as 0.01 % of the diet. Format: functional. Put shortly: as §1
For test [5], the system named is Rattus norvegicus. In words: In vivo Sterol lowering activity at dose as 0.01 % of the diet. Format: functional. A digest of the protocol: as §1
The test system of test [6] is Rattus norvegicus. Briefly: In vivo Sterol lowering activity at dose as 0.03 % of the diet. The test is classed as functional. Put shortly: as §1
For test [7], the system named is Rattus norvegicus. Briefly: In vivo Sterol lowering activity at dose as 0.10 % of the diet. Format: functional. A digest of the protocol: as §1
The subject of test [8] is Rattus norvegicus. Briefly: In vivo sterol lowering activity dosed at 0.10 % of the diet. The test is classed as functional. Put shortly: as §1

Turning to `CCOC(=O)C(C)c1ccc(NCCCc2ccc(Cl)cc2)cc1` (stereo not given), the “serum triglycerides, percent of control” value with Rattus norvegicus [1] is given as 42%; in the test on Rattus norvegicus [3] it was 48%. Also, the inhibition (usually the percentage by which the read-out fell short of the control) in test [2] was 85%. The compound also displayed a Diet with Rattus norvegicus [4] of 57%. Further, the “serum sterol, percent of control” value with Rattus norvegicus [5] is 86%; with Rattus norvegicus [7] it was 75%. In addition, the “serum sterol level, percent of control” value in the test on Rattus norvegicus [6] came out at 89%.
Take `CCOC(=O)c1ccc(NC/C=C/c2ccc(Cl)cc2)cc1`: the “serum triglycerides, percent of control” value in the test with Rattus norvegicus [1] stood at 46%; with Rattus norvegicus [3], 45%. For the same compound, in test [2], the inhibition was 23%. The compound further displayed a Diet with Rattus norvegicus [4] of 64%. Also, the “serum sterol, percent of control” value with Rattus norvegicus [5] came to 93%; in the test with Rattus norvegicus [7] it was 78%. Besides, the “serum sterol level, percent of control” value with Rattus norvegicus [6] is reported as 100%.
`CCOC(=O)c1cccc(NCCCc2ccc(Cl)cc2)c1`: the “serum triglycerides, percent of control” value in the test on Rattus norvegicus [1] is on record as 59%; in the test on Rattus norvegicus [3], 62%. Further, the inhibition in test [2] is 50%. The Diet with Rattus norvegicus [4] is listed as 75%. In addition, the “serum sterol, percent of control” value in the test on Rattus norvegicus [5] and with Rattus norvegicus [7] was 96% each time. Besides, the “serum sterol level, percent of control” value with Rattus norvegicus [6] was 93%.
As to `O=C(O)c1ccc(NCCCc2cccc(F)c2)cc1`, the “serum triglycerides, percent of control” value came to 35% in the test on Rattus norvegicus [1] and 61% in the test with Rattus norvegicus [3]. Also, in test [2], the inhibition was 18%. Moreover, the Diet came out at 53% in the test with Rattus norvegicus [4] and 90% with Rattus norvegicus [7]. Further, the “serum sterol, percent of control” value with Rattus norvegicus [5] came out at 94%. Besides, the “serum sterol level, percent of control” value with Rattus norvegicus [6] stood at 97%.
For `Cc1ccc(CCCNc2ccc(C(=O)O)cc2)cc1`, the “serum triglycerides, percent of control” value is on record as 50% in the test on Rattus norvegicus [1] and 54% in the test on Rattus norvegicus [3]. Further, the inhibition in test [2] was determined as 49%. Also, the Diet in the test on Rattus norvegicus [4] was 63%. Also, the results for the “serum sterol, percent of control” value in the test with Rattus norvegicus [5] and in the test with Rattus norvegicus [7] were 90% and 110%, respectively. Further, the “serum sterol level, percent of control” value with Rattus norvegicus [6] amounted to 98%.
With `O=C(O)c1ccc(NCCCc2cccc(Br)c2)cc1`, the “serum triglycerides, percent of control” value in the test with Rattus norvegicus [1] amounted to 60%; in the test on Rattus norvegicus [3], 67%. Further, the inhibition in test [2] came out at 18%. For the same compound, the “serum sterol, percent of control” value amounted to 80% with Rattus norvegicus [8] and 92% in the test on Rattus norvegicus [5]. This compound displayed a Diet in the test with Rattus norvegicus [4] of 63%. Moreover, the “serum sterol level, percent of control” value in the test on Rattus norvegicus [6] was determined as 91%.
Turning to `CCOC(=O)c1ccc(NCCCc2cccc(Cl)c2)cc1`, the “serum triglycerides, percent of control” value in the test on Rattus norvegicus [1] is 56%; in the test with Rattus norvegicus [3] it was 65%. This compound also gave an inhibition in test [2] of 79%. Further, the “serum sterol, percent of control” value in the test on Rattus norvegicus [8] is recorded as 80%; in the test on Rattus norvegicus [5], 93%. The compound further gave a Diet with Rattus norvegicus [4] of 65%. In addition, in the test with Rattus norvegicus [6], the “serum sterol level, percent of control” value is on record as 88%.
For `CCOC(=O)c1ccc(NCCCc2cccc(F)c2)cc1`, the “serum triglycerides, percent of control” value stood at 37% in the test on Rattus norvegicus [1] and 55% with Rattus norvegicus [3]. For the same compound, in test [2], the inhibition was 50%. For the same compound, the “serum sterol, percent of control” value worked out at 77% with Rattus norvegicus [8] and 91% in the test on Rattus norvegicus [5]. The compound also had a Diet in the test with Rattus norvegicus [4] of 78%. In addition, the “serum sterol level, percent of control” value in the test on Rattus norvegicus [6] was determined as 88%.
With `CCOC(=O)c1ccc(NCCCCCCc2ccco2)cc1`, the “serum triglycerides, percent of control” value with Rattus norvegicus [1] amounted to 60%; in the test with Rattus norvegicus [3], 64%. In test [2], the inhibition came to 37%. For the same compound, in the test on Rattus norvegicus [4], the Diet is listed as 68%. For the same compound, the “serum sterol, percent of control” value came to 95% in the test on Rattus norvegicus [5] and 90% with Rattus norvegicus [7]. The “serum sterol level, percent of control” value in the test on Rattus norvegicus [6] stood at 103%.
On to `CCOC(=O)c1ccc(NCCCCCCc2ccc(Cl)cc2)cc1`, for which the “serum triglycerides, percent of control” value in the test with Rattus norvegicus [1] is given as 50%; in the test on Rattus norvegicus [3], 68%. In addition, the inhibition in test [2] was determined as 30%. Further, the Diet in the test on Rattus norvegicus [4] amounted to 73%. Also, the “serum sterol, percent of control” value in the test on Rattus norvegicus [5] is listed as 99%; in the test on Rattus norvegicus [7], 85%. In addition, the “serum sterol level, percent of control” value with Rattus norvegicus [6] amounted to 95%.
